# Measurements: ChEMBL document CHEMBL1781979, “The discovery of novel calcium sensing receptor negative allosteric modulators” (Bioorg Med Chem Lett, 2009)
# Calls of active or inactive are those of the source. The rule behind the calls is not given here.
# What was measured:
# [1] = Intrinsic clearance in rat liver microsomes assessed per mg of protein; assay type: ADME, Microsome
# Outline: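 Rat liver microsomes; stability expressed as intrinsic clearance in µL/min/mg of microsomal protein.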
# [2] = target: T1, Extracellular calcium-sensing receptor (Homo sapiens, UniProt P41180); test: Negative allosteric modulator activity at human recombinant calcium sensing receptor expressed in HEK cells; assay type: functional, cell-based, HEK293
# T1 sequence (P41180 whole entry): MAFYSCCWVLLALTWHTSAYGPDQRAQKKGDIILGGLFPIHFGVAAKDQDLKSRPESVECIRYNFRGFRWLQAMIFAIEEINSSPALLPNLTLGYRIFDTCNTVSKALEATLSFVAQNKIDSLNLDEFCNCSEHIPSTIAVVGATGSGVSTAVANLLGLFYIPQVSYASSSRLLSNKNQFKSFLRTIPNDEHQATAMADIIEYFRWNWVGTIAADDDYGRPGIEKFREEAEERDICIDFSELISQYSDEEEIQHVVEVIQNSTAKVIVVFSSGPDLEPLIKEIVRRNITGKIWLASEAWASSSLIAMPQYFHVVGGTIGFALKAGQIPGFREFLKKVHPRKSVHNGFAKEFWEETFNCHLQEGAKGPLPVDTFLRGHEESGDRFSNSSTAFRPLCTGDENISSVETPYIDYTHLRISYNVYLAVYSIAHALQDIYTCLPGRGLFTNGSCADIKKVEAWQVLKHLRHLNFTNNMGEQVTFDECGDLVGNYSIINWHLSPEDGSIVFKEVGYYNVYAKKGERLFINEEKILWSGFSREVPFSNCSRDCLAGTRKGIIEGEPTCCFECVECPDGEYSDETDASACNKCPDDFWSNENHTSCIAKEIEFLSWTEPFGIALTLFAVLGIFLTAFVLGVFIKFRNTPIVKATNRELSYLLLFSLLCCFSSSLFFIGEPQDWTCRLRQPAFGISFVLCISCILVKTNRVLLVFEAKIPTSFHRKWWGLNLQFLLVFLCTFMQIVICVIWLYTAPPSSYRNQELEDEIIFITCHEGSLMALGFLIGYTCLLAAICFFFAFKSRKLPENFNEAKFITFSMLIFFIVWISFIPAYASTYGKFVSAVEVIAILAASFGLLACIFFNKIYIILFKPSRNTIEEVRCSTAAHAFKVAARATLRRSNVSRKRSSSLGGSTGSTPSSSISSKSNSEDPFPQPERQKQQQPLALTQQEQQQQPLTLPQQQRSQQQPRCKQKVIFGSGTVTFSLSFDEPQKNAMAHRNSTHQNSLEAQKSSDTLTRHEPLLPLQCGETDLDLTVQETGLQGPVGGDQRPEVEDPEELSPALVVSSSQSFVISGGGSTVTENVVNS
# Outline: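 Human recombinant CaSR expressed in HEK cells; potency from n = 3 determinations.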
# [3] = Intrinsic clearance in human liver microsomes assessed per mg of protein; assay type: ADME, Microsome
# Outline: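 Stability in human liver microsomes reported as intrinsic clearance, µL/min/mg microsomal protein.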
# [4] = Lipophilicity, log D of the compound; assay type: physicochemical; conditions: octanol/water
# [5] = Oral bioavailability in Sprague-Dawley rat; assay type: ADME, organism-based; conditions: in vivo
# [6] = Clearance in Sprague-Dawley rat at 1 mg/kg, iv; assay type: ADME, organism-based; design: dose 1 mg/kg, route intravenous; conditions: in vivo
# Outline: (§1)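 Intravenous dosing at 1 mg/kg to rats; volume of distribution, plasma clearance (mL/min/kg) and half-life derived from the iv plasma profile.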
# [7] = Volume of distribution in Sprague-Dawley rat at 1 mg/kg, iv; assay type: ADME, organism-based; design: dose 1 mg/kg, route intravenous; conditions: in vivo; outline: as §1
# Rattus norvegicus [8] = test: Clearance in Sprague-Dawley rat at 1 mg/kg, iv; conditions: in vivo
# [9] = Half life in Sprague-Dawley rat at 1 mg/kg, iv; assay type: ADME, organism-based; design: dose 1 mg/kg, route intravenous; conditions: in vivo; outline: as §1
# [10] = Cmax in Sprague-Dawley rat at 10 mg/kg, po; assay type: ADME, organism-based; design: dose 10 mg/kg, route oral; conditions: in vivo
# Outline: (§2)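 Oral dosing at 10 mg/kg to rats; total plasma Cmax and oral bioavailability determined from plasma exposure, alongside the 1 mg/kg iv leg.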
# Rattus norvegicus [11] = test: Increase in PTH (1-84) release response in Sprague-Dawley rat at 10 mg/kg, po by PTH ELISA; assay type: functional, organism-based; design: dose 10 mg/kg
# [12] = Inhibition of cytochrome P450; assay type: ADME
# Rattus norvegicus [13] = test: Toxicity in Sprague-Dawley rat assessed as incidence of adverse effect at 500 mg/kg in 4 day drug toleration study; assay type: organism-based; design: dose 500 mg/kg; conditions: in vivo, 96 h
# Outline: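 Rats given 500 mg/kg over a 4 day toleration study, monitored for adverse effects.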
# hERG (KCNH2) = hERG (KCNH2) (Homo sapiens, UniProt Q12809); test: Inhibition of human ERG at 10 uM by whole cell voltage clamp technique
# [14] = Oral bioavailability in Sprague-Dawley rat at 10 mg/kg; assay type: ADME, organism-based; conditions: in vivo; outline: as §2
# [15] = target: Extracellular calcium-sensing receptor (Homo sapiens) (UniProt P41180); test: Negative allosteric modulator activity at human calcium sensing receptor expressed in HEK cells
# hERG (KCNH2), sequence (Q12809 whole entry): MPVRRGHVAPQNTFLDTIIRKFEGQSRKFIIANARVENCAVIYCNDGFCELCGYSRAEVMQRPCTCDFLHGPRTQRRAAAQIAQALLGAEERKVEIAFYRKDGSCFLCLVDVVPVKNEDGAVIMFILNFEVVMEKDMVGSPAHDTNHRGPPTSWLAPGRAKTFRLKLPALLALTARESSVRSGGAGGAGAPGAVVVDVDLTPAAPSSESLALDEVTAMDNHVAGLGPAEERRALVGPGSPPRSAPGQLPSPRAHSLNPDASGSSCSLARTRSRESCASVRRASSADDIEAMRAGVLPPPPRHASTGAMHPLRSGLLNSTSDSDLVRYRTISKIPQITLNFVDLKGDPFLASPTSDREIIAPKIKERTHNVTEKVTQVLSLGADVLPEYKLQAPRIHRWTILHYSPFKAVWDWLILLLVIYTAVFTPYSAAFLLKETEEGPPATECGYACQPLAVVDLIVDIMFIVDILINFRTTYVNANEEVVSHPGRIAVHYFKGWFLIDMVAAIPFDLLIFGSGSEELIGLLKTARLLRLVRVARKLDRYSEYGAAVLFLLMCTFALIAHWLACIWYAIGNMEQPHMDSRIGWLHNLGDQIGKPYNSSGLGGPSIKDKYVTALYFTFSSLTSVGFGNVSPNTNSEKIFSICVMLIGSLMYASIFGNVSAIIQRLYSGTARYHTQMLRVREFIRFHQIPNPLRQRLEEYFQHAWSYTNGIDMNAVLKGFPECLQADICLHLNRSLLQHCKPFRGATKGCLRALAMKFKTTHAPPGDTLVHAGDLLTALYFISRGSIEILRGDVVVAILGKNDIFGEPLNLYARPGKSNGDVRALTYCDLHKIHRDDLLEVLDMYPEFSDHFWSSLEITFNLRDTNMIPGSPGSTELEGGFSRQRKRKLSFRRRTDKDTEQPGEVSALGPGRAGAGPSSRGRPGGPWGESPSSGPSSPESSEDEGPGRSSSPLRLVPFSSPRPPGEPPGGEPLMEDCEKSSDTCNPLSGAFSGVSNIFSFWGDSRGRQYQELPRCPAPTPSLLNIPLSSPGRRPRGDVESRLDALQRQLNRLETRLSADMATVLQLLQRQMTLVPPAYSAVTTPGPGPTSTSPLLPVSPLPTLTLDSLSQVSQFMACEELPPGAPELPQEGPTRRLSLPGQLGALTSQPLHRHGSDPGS
SMILES,microsomal CLint [1] [µL/min/mg],IC50 [2] [nM],microsomal CLint [3] [µL/min/mg],logD [4],further results
CC(C)(Cc1ccc2ccccc2c1)NC[C@@H](O)COc1cccc(Cl)c1C#N,> 100,23,157,,
CC(C)(CC1Cc2ccccc2C1)NC[C@@H](O)COc1cc(C2CC3CC2C2C(C(=O)O)C32)cc(F)c1F (mixture of isomers),35,56,19,2.6,
CC(C)(CC1Cc2ccccc2C1)NC[C@@H](O)COc1cccc(C2CC3CC2C2C(C(=O)O)C32)c1 (mixture of isomers),50,900,15,,
CC(C)(CC1Cc2ccccc2C1)NC[C@@H](O)COc1cc(C2CC3CC2C2C(C(=O)O)C32)ccc1C#N (mixture of isomers),25,6,17,2,bioavailability [5]: < 10%; clearance [6]: 70 mL/min/kg; Vd [7]: 5 L/kg; CL (Rattus norvegicus [8]): 83 mL/min/kg; half-life [9]: 1.5 h
Cc1ccc(CC(C)(C)NC[C@@H](O)COc2cccc(C3CC4CC3C3C(C(=O)O)C43)c2)cc1F (mixture of isomers),38,3500,23,,
Cc1ccc(CC(C)(C)NC[C@@H](O)COc2cc(C3CC4CC3C3C(C(=O)O)C43)ccc2F)cc1F (mixture of isomers),,300,20,,
Cc1ccc(CC(C)(C)NC[C@@H](O)COc2cc(C3CC4CC3C3C(C(=O)O)C43)ccc2C#N)cc1F (mixture of isomers),27,23,15,2.3,bioavailability [5]: < 10%; clearance [6]: 70 mL/min/kg; Vd [7]: 5 L/kg; CL (Rattus norvegicus [8]): 83 mL/min/kg; half-life [9]: 1.5 h
CC(C)(CN1Cc2ccccc2C1=O)NC[C@@H](O)COc1cc(C2CC3CC2C2C(C(=O)O)C32)ccc1C#N (mixture of isomers),< 10,350,9,,
Cc1ccc(CC(C)(C)NC[C@@H](O)CO[C@H](C)c2ccccc2C2CC3CC2C2C(C(=O)O)C32)cc1F (mixture of isomers),45,25,35,2.4,Cmax [10]: 1000 nM; Activity (Rattus norvegicus [11]): Active; inhibition (INH) [12]: Not Active; Activity (Rattus norvegicus [13]): Non-toxic; inhibition at 10 µM (hERG (KCNH2)): < 10%; bioavailability [14]: > 60%
C[C@@H](OC[C@H](O)CNC(C)(C)Cc1ccc(Cl)cc1F)c1ccccc1C1CC2CC1C1C(C(=O)O)C21 (mixture of isomers),14,50,16,2.8,
Cc1ccc(CC(C)(C)NC[C@@H](O)CO[C@H](C)c2ccccc2C2CC3CC2C2C(C(=O)O)C32)cc1Cl (mixture of isomers),,18,33,2.6,
C[C@@H](OC[C@H](O)CNC(C)(C)CC1Cc2ccccc2C1)c1ccccc1C1CC2CC1C1C(C(=O)O)C21 (mixture of isomers),38,3500,23,,
CC(C)(CC1Cc2ccccc2C1)NC[C@@H](O)COc1cc(CCC(=O)O)cc(F)c1F [RONACALERET],90,146,< 8,1.5,Cmax [10]: 300 nM; Activity (Rattus norvegicus [11]): inactive; inhibition at 10 µM (hERG (KCNH2)): < 10%; bioavailability [14]: 12%; IC50 [15]: 320 nM
